Among the data in ChEMBL document CHEMBL4376902, “CN128: A New Orally Active Hydroxypyridinone Iron Chelator” (J Med Chem, 2020) are Drug uptake, Activity and Drug metabolism values, retold here.

A short description of data set [1]: Drug uptake in rat bile treated with 150 umol/kg, po (R) -3,4-Dihydroxy-1-(1 -hydroxy-3-phenylpropan-2-yl)-2-methyl- pyridin-1-ium Chloride assessed as compound formation by LC/TOF/MS/MS analysis. The format is ADME, organism-based. The settings on record: in vivo. In a few lines:
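Bile collected from rats after an oral dose of 150 μmol/kg. Metabolites characterised by β-glucuronidase hydrolysis and LC-TOFMS/MS. M2/M1 ratio followed over 8 h.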

Data set [2] can be described thus: Metal chelating activity assessed as iron chelation. The gist of the method: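 Automated spectrophotometric titration at ca. 40 µM iron complex, 50 mm path. pH raised in 0.1-unit steps with 0.1 M KOH, 3 min equilibration per step, up to pH 12.0. Competition with metal hydrolysis species; spectra fitted over 400-700 nm using literature hydrolysis constants to give stability constants.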

The test system of data set [3] is Rattus norvegicus. In words: Iron scavenging activity in 59Fe-ferritin-loaded rat assessed as iron mobilization level at 450 umol/kg, po dosed 1 hr after 59Fe-ferritin injection and measured 24 hrs after 59Fe-ferritin injection by gamma counting method relative to control. Format: functional. In a few lines: (§1)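 Male SD rats, 300 g, fasted overnight, given about 1 μC 59Fe-ferritin i.v. under isoflurane. Chelator gavaged 1 h later, then rats housed in metabolic cages; food returned 1 h after dosing. Killed 24 h after 59Fe-ferritin. Urine, faeces, liver and gut gamma-counted. 8 rats per condition.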

Data set [4] can be described thus: Drug metabolism in human liver microsomes assessed as glucuronidation incubated for 1 hr relative to deferiprone. Format: ADME, Microsome. The gist of the method:
(§2)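 Compound incubated 1 h with rat or human liver microsomes, n = 4, mean ± SD. Glucuronide formed given as percentage of total chelator added. Oxidative metabolism assessed separately.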
(In general: Liver microsomes are a subcellular fraction often used to study metabolism.)

A short description of data set [5]: Drug metabolism in human liver microsomes assessed as oxidative metabolism incubated for 1 hr relative to deferiprone. The format is ADME, Microsome.
For data set [6], the system named is Mus musculus. In words: Toxicity in mouse assessed as reduction in neutrophils counts at 200 mg/kg, po dosed once daily for 2 months as 5 days per week schedule. The following applies: in vivo, 120 h.
Data set [7] relates to Mus musculus. The experiment in a line: Toxicity in mouse assessed as reduction in total white cell counts at 200 mg/kg, po dosed once daily for 2 months as 5 days per week schedule. The following applies: in vivo, 120 h.
Data set [8] is described as follows: Toxicity in Sprague-Dawley rat assessed as induction of mortality at 200 mg/kg, po dosed once daily for 2 months as 5 days per week schedule. The format is organism-based. The following applies: in vivo, 120 h.
The test system of data set [9] is Mus musculus. In words: Toxicity in mouse assessed as reduction in eosinophils counts at 200 mg/kg, po dosed once daily for 2 months as 5 days per week schedule. The following applies: in vivo, 120 h.
Data set [10] deals with Mus musculus. The experiment in a line: Toxicity in mouse assessed as reduction in monocytes counts at 200 mg/kg, po dosed once daily for 2 months as 5 days per week schedule. The following applies: in vivo, 120 h.
In data set [11] the test system is Mus musculus. The experiment in a line: Toxicity in mouse assessed as reduction in lymphocytes counts at 200 mg/kg, po dosed once daily for 2 months as 5 days per week schedule. The settings on record: in vivo, 120 h.
For data set [12], the system named is Mus musculus. The experiment in a line: Toxicity in mouse assessed as increase in reticulocyte population at 200 mg/kg, po dosed once daily for 2 months as 5 days per week schedule. The following applies: in vivo, 120 h.
In data set [13] the test system is Mus musculus. In words: Toxicity in mouse assessed as reduction in erythrocyte population at 200 mg/kg, po dosed once daily for 2 months as 5 days per week schedule. The settings on record: in vivo, 120 h.
Data set [14] is described as follows: Drug metabolism in rat liver microsomes assessed as glucuronidation incubated for 1 hr relative to deferiprone. The format is ADME, Microsome. In a few lines: as §2
Data set [15] is described as follows: Drug metabolism in rat liver microsomes assessed as oxidative metabolism incubated for 1 hr relative to deferiprone. The format is ADME, Microsome.
In data set [16] the test system is Mus musculus. The experiment in a line: Toxicity in mouse assessed as effect on platelet population at 200 mg/kg, po dosed once daily for 2 months as 5 days per week schedule. The following applies: in vivo, 120 h.
Data set [17] relates to Rattus norvegicus. In words: Iron scavenging activity in 59Fe-ferritin-loaded rat assessed as iron mobilization level at 150 to 450 umol/kg, po dosed 1 hr after 59Fe-ferritin injection and measured 24 hrs after 59Fe-ferritin injection by gamma counting method relative to control. Format: functional, organism-based. In a few lines: as §1
Data set [18] is described as follows: Toxicity in Sprague-Dawley rat assessed as induction of histopathological changes in bone marrow at 25 to 116 mg/kg, po dosed daily for 4 weeks and measured after additional 4 weeks period in absence of drug. The format is organism-based. The settings on record: in vivo, 672 h.
Data set [19] can be described thus: Toxicity in Sprague-Dawley rat assessed as induction of histopathological changes in pancreas at 25 to 116 mg/kg, po dosed daily for 4 weeks and measured after additional 4 weeks period in absence of drug. Format: organism-based. The settings on record: in vivo, 672 h.
The nature of data set [20]: Toxicity in Sprague-Dawley rat assessed as induction of histopathological changes in thymus at 25 to 116 mg/kg, po dosed daily for 4 weeks and measured after additional 4 weeks period in absence of drug. Format: organism-based. The settings on record: in vivo, 672 h.

The source made the active and inactive calls. The rule behind the calls is not given here.

For the compound `Cc1c(O[C@@H]2O[C@H](C(=O)O)[C@@H](O)[C@H](O)[C@H]2O)c(=O)ccn1[C@@H](CO)Cc1ccccc1`, the Drug uptake entry in data set [1] is on record as “Metabolite_Detected”. Further, in data set [2], the outcome was inactive.

Turning to `CCc1c(O)c(O)cc[n+]1[C@H](CO)CC(C)C.[Cl-]`, the Activity with Rattus norvegicus [3] turned out to be 10.3%.

As to `CCc1c(O)c(O)cc[n+]1[C@H](C)CO.[Cl-]`, in the data set with Rattus norvegicus [3], the Activity is on record as 10.5%.

As to `Cc1c(O)c(O)cc[n+]1[C@H](C)CO.[Cl-]`, the Activity with Rattus norvegicus [3] was determined as 6.5%.

As to `CCc1c(O)c(O)cc[n+]1[C@H](CO)Cc1ccccc1.[Cl-]`, the Activity with Rattus norvegicus [3] was determined as 13.1%.

On to `Cc1c(O)c(O)cc[n+]1[C@H](CO)Cc1ccccc1.[Cl-]`, for which the Drug metabolism entry in data set [4], in [5], in data set [14] and in data set [15] was “Metabolite_Detected” throughout. The Activity with Rattus norvegicus [3] is recorded as 12.8%; in the data set with Mus musculus [6], “Non-Toxic”; in the data set with Mus musculus [7], “Non-Toxic”; in data set [8] it was “Non-Toxic”; in the data set on Mus musculus [9], “Non-Toxic”; in the data set with Mus musculus [10], “Non-Toxic”. Further, the Activity entry in the data set on Mus musculus [11], with Mus musculus [12], with Mus musculus [13] and in the data set with Mus musculus [16] was “Non-Toxic” throughout.

With `CCc1c(O)c(O)cc[n+]1[C@H](CO)C(C)C.[Cl-]`, the Activity with Rattus norvegicus [3] is 7.9%.

Regarding `Cc1c(O)c(O)cc[n+]1CCO.[Cl-]`, the Activity in the data set on Rattus norvegicus [3] is recorded as 4%.

Take `CCc1c(O)c(O)cc[n+]1[C@@H](C)CO.[Cl-]`: the Activity in the data set with Rattus norvegicus [3] stood at 16%.

As for `Cc1c(O)c(O)cc[n+]1[C@H](CO)C(C)C.[Cl-]`, the Activity entry is “Dose-dependent effect” with Rattus norvegicus [17] and 18.7% in the data set on Rattus norvegicus [3].

With `Cc1c(O)c(=O)ccn1C` [DEFERIPRONE], the Activity result in data set [18] is “Non-Toxic”; with Rattus norvegicus [3], 11.8%; in data set [19] it was “Non-Toxic”; in data set [8], “Non-Toxic”; in data set [20], “Non-Toxic”.

On to `CCc1c(O)c(O)cc[n+]1[C@H](CO)[C@@H](C)CC.[Cl-]`, for which the Activity with Rattus norvegicus [3] is given as 5.5%.

As to `Cc1c(O)c(O)cc[n+]1[C@@H](CO)C(C)C.[Cl-]`, in the data set with Rattus norvegicus [3], the Activity stood at 8%.

`CCc1c(O)c(O)cc[n+]1CCO.[Cl-]`: the Activity in the data set on Rattus norvegicus [3] stood at 2.4%.

As for `CC[C@H](C)[C@@H](CO)[n+]1ccc(O)c(O)c1C.[Cl-]`, in the data set on Rattus norvegicus [3], the Activity is recorded as 10.8%.

As for `Cc1c(O)c(=O)ccn1[C@@H](CO[C@@H]1O[C@H](C(=O)O)[C@@H](O)[C@H](O)[C@H]1O)Cc1ccccc1`, the Drug uptake entry in [1] is recorded as “Metabolite_Detected”. In addition, the outcome in data set [2] was Active.

With `CCc1c(O)c(O)cc[n+]1[C@@H](CO)CC(C)C.[Cl-]`, the Activity in the data set with Rattus norvegicus [3] was determined as 13.6%.

In the case of `Cc1c(O)c(O)cc[n+]1[C@@H](C)CO.[Cl-]`, in the data set with Rattus norvegicus [3], the Activity is recorded as 11.9%.

`CCc1c(O)c(O)cc[n+]1[C@@H](CO)Cc1ccccc1.[Cl-]`: the Activity result with Rattus norvegicus [17] was “Dose-dependent effect”; in the data set with Rattus norvegicus [3] it was 22.3%.

As to `Cc1c(O)c(O)cc[n+]1[C@@H](CO)CC(C)C.[Cl-]`, the Activity in the data set on Rattus norvegicus [3] stood at 8.2%.

`CCc1c(O)c(O)cc[n+]1[C@@H](CO)C(C)C.[Cl-]`: in the data set on Rattus norvegicus [3], the Activity was 10.6%.

For the compound `Cc1c(O)c(O)cc[n+]1[C@H](CO)CC(C)C.[Cl-]`, the Activity with Rattus norvegicus [3] is listed as 5.8%.
